According to paper PMC3433230 (Journal of biomolecular screening, 2009):

Assays:
[1] = test system: NIH 3T3 fibroblasts; details: NIH 3T3 fibroblasts ref 30; cited from earlier work
[2] = test system: RBL-2H3 cells; assay: Live cell microscopy of RBL-2H3 cells; type: cell-based, Rat; details: 10 μM; for cell shape changes in response to ligand-mediated activation: 1 μg/ml DNP/BSA, IgE primed cells
[3] = test system: RBL-2H3 cells; assay: β-Hexosaminidase secretion measurements in RBL-2H3 cells; type: cell-based, Rat
Procedure, shortened: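 RBL-2H3 cells are primed overnight with IgE, washed and incubated 1 h with test compound in Tyrode's buffer. Supernatant is sampled for spontaneous β-hexosaminidase release. Cells are then activated with DNP/BSA (0.1 μg/ml) for 30 min at 37°C. Release is expressed as percent of total enzyme from Triton X-100-lysed cells.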

[4] = molecular target: GST-Rac1 (Homo sapiens, UniProt P63000); assay: In vitro bead based assay of Rac1 binding to fluorescent GTP; details: 10 μM compound, 100 nM fluorescent GTP
[5] = molecular target: T1, Rac1 (Mus musculus, UniProt P63001); assay: G-LISA assay for active Rac in Swiss 3T3 cells; type: cell-based; details: for blocking EGF-stimulated Rac activation: concentrations of 1 μM or less
[6] = test system: Swiss 3T3 cells; assay: Stress fiber formation in EGF treated Swiss 3T3 cells; type: cell-based; details: 10 μM, 30 min pre-treatment, 10 ng/ml EGF
Procedure, shortened: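 Quiescent, serum-starved Swiss 3T3 fibroblasts are treated 30 min with 10 μM test compound or DMSO, then stimulated with 10 ng/ml EGF for 2 min. Cells are imaged for actin stress fibres.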

[7] = test system: Cdc42wt, Rac1wt, Rac1Q61L, Rab2 wt, Rab7wt, and H-Ras wt (GST-GTPases); assay: Multiplexed primary screen, flow cytometry bead-based BODIPY-FL-GTP binding; details: 10 μM compound, 100 nM BODIPY-FL-GTP, 1 mM EDTA
Procedure, shortened: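 Each GST-GTPase (1 μM) is loaded overnight at 4°C onto its own red-intensity GSH-bead set. Beads are washed in NP-HPSE with 0.1% BSA and 1 mM DTT, then pooled, about 2000 beads per GTPase per well. Test compound is added at 10 μM (1% DMSO), with BODIPY-FL-GTP from a 200 nM stock. Plates rotate 40–45 min at 4°C and are read by HyperCyt flow cytometry. FL8 identifies bead sets; median FL1 (530 nm) gives binding. Hits exceed 20% change from baseline. Controls are DMSO and 0.5 mM unlabelled GTP.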

[8] = test system: Rac1 wt, Rac1Q61L, Rac2 wt, RhoA wt and RhoAL63, Cdc42 wt, Cdc42Q61L and Ral wt; assay: Eight-plex dose response of BODIPY-FL-GTP binding, 1 mM MgCl2; details: 1 mM MgCl2, 100 nM BODIPY-FL-GTP
Procedure, shortened: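 Buffer is NP-HPS with 1 mM MgCl2. Binding of 100 nM BODIPY-FL-GTP is measured by flow cytometry with or without a 9-point 1:3 test-compound series (final 10 nM–100 μM). Each series is run in triplicate.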

[9] = test system: H-Ras and Rab proteins; assay: Dose response of BODIPY-FL-GTP binding, 1 mM EDTA; details: 10^−4 M compound
Procedure, shortened: (§1)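 GST-GTPases are coupled overnight at 4°C to colour-coded GSH-beads at 1 μM each. Beads are run as a multiplex (Rab7 wt, Rab2 wt, H-Ras wt, H-RasG12V, Cdc42 wt, Cdc42Q61L). […] Buffer contains 1 mM EDTA. Test compound is a 9-point 1:3 series, final 10 nM–100 μM. Binding of 100 nM (final) BODIPY-FL-GTP is read by flow cytometry, in triplicate.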

[10] = molecular target: T1, Rac1; assay: Rac activation assay; type: cell-based
Procedure, shortened: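 Swiss 3T3 cells are serum-starved overnight, then treated 20–30 min with 1% DMSO or 10 μM test compound. Some cells are then given 10 ng/ml EGF for 2 min; EGF alone is the positive control.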

[11] = molecular target: Wild-type GST-Cdc42 (Homo sapiens, UniProt P60953); assay: Real-time GTP-binding kinetic assay by flow cytometry
Wild-type GST-Cdc42, sequence (P60953 whole entry): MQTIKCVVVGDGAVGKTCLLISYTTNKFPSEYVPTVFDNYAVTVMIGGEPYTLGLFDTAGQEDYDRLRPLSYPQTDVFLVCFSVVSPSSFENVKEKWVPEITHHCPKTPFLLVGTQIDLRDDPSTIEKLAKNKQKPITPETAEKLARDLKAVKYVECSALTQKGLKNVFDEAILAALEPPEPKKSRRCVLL
Procedure, shortened: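 GST-Cdc42 wt (4 μM) is bound to GSH-beads overnight at 4°C. Nucleotide is stripped with 10 mM EDTA for 20 min at 30°C, then beads are washed and resuspended in NP-HPS with 1 mM EDTA, 1 mM DTT and 0.1% BSA. Beads are preincubated 2 min with 1% DMSO or 10 μM test compound. Ice-cold BODIPY-FL-GTP (6.5–200 nM) is added, and association is followed 3 min by kinetic-mode flow cytometry (n=4). Bound signal at 3 min versus GTP concentration is curve-fitted.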

[12] = test system: RBL-2H3 cells; assay: Rhodamine-phalloidin staining and confocal microscopy of RBL-2H3 cells; type: cell-based, Rat; details: 10 μM, DNP/BSA 1 μg/ml
Procedure, shortened: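 RBL-2H3 cells on coverslips are cultured overnight with or without 10 μM test compound; stimulated cells get 1 μg/ml DNP-BSA for 30 min. Cells are fixed in 3% paraformaldehyde, permeabilised 5 min in 0.1% Triton X-100, blocked 1 h in 1% BSA and stained 1 h with rhodamine-phalloidin, all at room temperature. Confocal x-y and x-z views are collected.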

[13] = molecular target: Cdc42 (Homo sapiens, UniProt P60953); assay: Dose response of BODIPY-FL-GTP binding, 1 mM EDTA
Cdc42, sequence (P60953 whole entry): as above
Procedure, shortened: as §1

[14] = 10 μM inhibitor, 6.5–200 nM BODIPY-GTP

Q: With `O=c1cc(CN2CCOCC2)occ1OCCCCCSc1ccnc2cc(C(F)(F)F)ccc12` [EHT1864, reference compound] as the compound, how does the “lamellipodia formation following platelet derived growth factor stimulation” value [1] read?
A: Its value is “blocked”.

Q: And the “cell shape changes in response to ligand-mediated activation” value [2]?
A: The value was “failed to inhibit”.

Q: What about the “inhibition of β-hexosaminidase secretion in response to ligand-stimulation” value ([3]; 10 μM) of the same compound?
A: The value was “failed to inhibit”.

Q: What does the source list for `O=C(C#Cc1ccccc1)c1cccc([N+](=O)[O-])c1` [MLS000532223, 1-(3-nitrophenyl)-3-phenyl-2-propyn-1-one]?
A: inhibition of BODIPY-FL-GTP binding to GST-Rac1 [4]: similar; inhibition of EGF stimulated activation of Rac1 ([5]; 3–10 μM, 1 h, then 10 ng/ml EGF 2 min): effectively inhibited; blocking EGF-stimulated Rac activation [5]: Neither compound was effective; formation of stress fibers upon EGF stimulation [6]: completely inhibited; cell shape changes in response to ligand-mediated activation [2]: completely abrogated; morphology of resting cells ([2]; no ligand): no change in morphology; effect on BODIPY-FL-GTP binding to the tested GTPases, primary screen [7]: inhibitory effect; effect on BODIPY-FL-GTP binding in the presence of Mg2+ [8]: inhibited the activity of all tested GTPases of the Rho and Ral families; inhibition of BODIPY-FL-GTP binding [9]: < 20%; growth factor induced activation of Rac1 ([10]; 10 μM pretreatment, 10 ng/ml EGF for 2 min): completely inhibited; low level of active Rac1 in serum starved cells ([10]; 10 μM, 30 min pretreatment, no EGF): completely abolished; effect on Bmax of GTP-binding [11, 14]: decreased; effect on affinity of GTP to wild type Cdc42 [11, 14]: remained constant; reversibility of activity ([11]; data not shown): not reversible; toxicity to cells ([3]; 10 μM): not toxic; spontaneous β-hexosaminidase secretion, absence of ligand stimulation ([3]; 10 μM, 1 h): no β-hexosaminidase secretion; reduction of β-hexosaminidase secretion in ligand-stimulated cells ([3]; 10 μM, DNP/BSA): 50%; cell shape and F-actin after cross-linking of IgE receptors [12]: failed to flatten

Q: Which results are given for `NS(=O)(=O)c1ccc(N2N=C(c3ccccc3)CC2c2ccccc2)cc1` (centres unmarked) [MLS000573151, 4-[3,5-di(phenyl)-4,5-dihydropyrazol-1-yl]benzenesulfonamide]?
A: EC50 [13]: ~2000 nM; effect on BODIPY-FL-GTP binding to the tested GTPases, primary screen [7]: Cdc42 specific inhibitor; effect on BODIPY-FL-GTP binding in the presence of Mg2+ [8]: specific for Cdc42

Q: With `CCN(CC)CCCC(C)Nc1nc(C)cc(Nc2ccc3nc(C)cc(N)c3c2)n1` (centres unmarked) [NSC23766, reference compound] as the compound, how does the “blocking EGF-stimulated Rac activation” value [5] read?
A: Its value is “Neither compound was effective”.

Q: What about the “inhibition of EGF stimulated activation of Rac1” value ([5]; doses up to 50 μM) of the same compound?
A: The value was “more modest inhibition”.

Q: What about the “cell shape changes in response to ligand-mediated activation” value [2] of the same compound?
A: The value was “failed to inhibit”.

Q: And the “toxicity to RBL-2H3 cells” value ([3]; 50 μM)?
A: Its value is “toxic”.

Q: And the “spontaneous β-hexosaminidase release” value ([3]; 50 μM (Fig. 7A), 1 h)?
A: Its value is “extensive”.
